# How the values were obtained:
# Assay type in all cases: functional, cell-based
# [1] = Antiproliferative activity against human HL60 cells after 72 hrs by MTT assay; details: HL-60, 72 h
# Procedure, shortened: (§1)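 MTT viability after 72 h continuous exposure. Cells seeded 24 h beforehand at 2,000/well (adherent) or 10,000/well (suspension), then given 0, 0.01, 0.1, 0.5, 1.0 or 10.0 μM compound diluted from 10 mM DMSO stock into RPMI or DMEM with 10% FBS, 37°C, 5% CO2. IC50 taken as concentration killing 50% of cells versus untreated culture.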
# [2] = Antiproliferative activity against human SKOV3 cells after 72 hrs by MTT assay; details: SK-OV-3, 72 h; procedure, shortened: as §1
# [3] = Antiproliferative activity against human HL60/ADR cells after 72 hrs by MTT assay; procedure, shortened: as §1
SMILES,IC50 [1],IC50 [2],IC50 [3]
O=C1/C(=C/N2N=C(c3ccccc3)CC2c2ccccc2O)SC(=S)N1c1cccnc1 (stereo unspecified),720 nM,> 10 µM,–
CN(C)c1ccc(C2CC(c3ccccc3)=NN2/C=C2\SC(=S)NC2=O)cc1 (stereo unspecified),> 10000 nM,> 10 µM,–
COc1cccc2c1C(=O)c1c(O)c3c(c(O)c1C2=O)C[C@@](O)(C(=O)CO)C[C@@H]3O[C@H]1C[C@H](N)[C@H](O)[C@H](C)O1 [DOXORUBICIN],51 nM,0.073 µM,8.8 µM
CC(=O)Oc1ccc(N2C(=O)/C(=C/N3N=C(c4ccc5ccccc5c4)CC3c3ccccc3O)SC2=S)cc1 (stereo unspecified),500 nM,> 10 µM,–
O=C1/C(=C/N2N=C(c3ccccc3)CC2c2ccccc2O)SC(=S)N1c1cccc(C(F)(F)F)c1 (stereo unspecified),> 10000 nM,> 10 µM,–
CCOC(=O)CCN1C(=O)/C(=C/N2N=C(c3ccccc3)CC2c2ccccc2O)SC1=S (stereo unspecified),> 10000 nM,> 10 µM,–
CC(=O)Oc1ccc(N2C(=O)/C(=C/N3N=C(c4ccc(Cl)cc4)CC3c3ccc(Cl)cc3)SC2=S)cc1 (stereo unspecified),> 10000 nM,> 10 µM,–
O=C1NC(=S)/C(=C/N2N=C(c3ccc4ccccc4c3)CC2c2ccc(Cl)cc2)S1 (stereo unspecified),156 nM,> 10 µM,–
O=C1NC(=S)/C(=C/N2N=C(c3ccccc3)CC2c2ccccc2O)S1 (stereo unspecified),990 nM,7.87 µM,–
CCN1C(=O)/C(=C/N2N=C(c3ccccc3)CC2c2ccccc2O)SC1=S (stereo unspecified),> 10000 nM,> 10 µM,–
